Measurements pooled from the literature.
Protocols differ between the studies behind these lines.
Target: Serine/threonine-protein kinase ULK3 (ULK3, Homo sapiens, UniProt Q6PHR2)
Sequence (Q6PHR2 1-472, as in one of the studies): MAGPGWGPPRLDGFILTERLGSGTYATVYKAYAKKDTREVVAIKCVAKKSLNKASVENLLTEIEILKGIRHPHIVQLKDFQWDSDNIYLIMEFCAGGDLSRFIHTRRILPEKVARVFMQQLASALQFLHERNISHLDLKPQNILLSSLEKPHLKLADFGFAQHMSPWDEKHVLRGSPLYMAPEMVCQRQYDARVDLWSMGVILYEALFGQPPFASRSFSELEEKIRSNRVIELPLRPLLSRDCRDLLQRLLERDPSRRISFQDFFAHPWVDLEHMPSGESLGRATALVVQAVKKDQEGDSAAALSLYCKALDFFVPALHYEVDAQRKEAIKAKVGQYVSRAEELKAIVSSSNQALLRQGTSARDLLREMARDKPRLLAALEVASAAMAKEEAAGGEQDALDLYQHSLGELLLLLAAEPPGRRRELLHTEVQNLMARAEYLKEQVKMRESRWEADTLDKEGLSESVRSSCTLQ

SMILES | effect on | technique | concentration | remaining binding [%]
CNC(=O)Nc1ccc2c(c1)[C@@]1(CC2)OC(=O)N(CC(=O)N(Cc2ccc(F)cc2)[C@@H](C)C(F)(F)F)C1=O | cell-free assay | competition with immobilised ligand | 1 µM | 55
CN(c1nccc(-c2cnn3ncccc23)n1)C1CC1 | binding |  | 1 µM | 100
CS(=O)(=O)N1CCCC(NC(=O)[C@H](CCC2CCCCC2)NC(=O)c2ccc(CNC(=O)c3cnc4ccccn34)cc2)C1 (some centres unmarked) | cell-free assay | competition with immobilised ligand | 0.1 µM | 100
CNC(=O)[C@@H]1CC[C@@H](n2c(-c3ccc4cnccc4c3)nc3ccc(C(=O)NCc4cccc(C(N)=O)c4)cc32)C1 | binding | competition with immobilised ligand | 1 µM | 88
C[C@H](c1ccc(F)cc1)N(Cc1cccc(C(=O)O)c1)C(=O)c1cnc2ccccc2c1 | cell-free assay | competition with immobilised ligand | 1 µM | 82
CC1CCCN1c1nccc(-c2cnn3ncccc23)n1 (centres unmarked) | binding |  | 1 µM | 100
O=C(NCCCN1CCOCC1)c1ccc(Nc2nccc(-c3cc4ccccc4s3)n2)cc1 | binding | competition with immobilised ligand | 1 µM | 3.2
O=C(O)[C@H]1[C@H](Cn2nnc3ccccc3c2=O)CC[C@@H]1C(=O)c1ccc(OCCC2CCOCC2)cc1 | cell-free assay | competition with immobilised ligand | 1 µM | 85
c1cnn2ncc(-c3ccnc(N4CCC45COC5)n3)c2c1 | binding |  | 1 µM | 64
O=C(NCC1CCOCC1)c1n[nH]cc1NC(=O)c1c(F)cccc1F | binding | competition with immobilised ligand | 1 µM | 85
N[C@@H]1CCN(c2nccc(-c3cnn4ncccc34)n2)C1 | binding |  | 1 µM | 100
O=C(Nc1ccc(Oc2ccc(F)cc2)cc1)N1CCc2ncccc2[C@H]1c1ccc(F)cc1 | cell-free assay | competition with immobilised ligand | 1 µM | 99
O=C(c1ccc(Nc2ncc(Cl)c(-c3cc4ccccc4s3)n2)cc1)N1CCC(N2CCCC2)CC1 | binding | competition with immobilised ligand | 1 µM | 0.2
CN(CCCC(F)(F)F)c1nccc(-c2cnn3ncccc23)n1 | binding |  | 1 µM | 94
COc1ncc2cc3ccccc3nc2c1C#N | cell-free assay | competition with immobilised ligand | 5 µM | 91
FC(F)(F)Oc1cccc(-c2cnc3ccc(-c4ccncc4)nn23)c1 | binding | competition with immobilised ligand | 5 µM | 45
O=C(NCc1ncc(C(F)(F)F)cc1Cl)c1ccc2c(c1)C1(CCS(=O)(=O)CC1)[C@@H](C1CC1)N2S(=O)(=O)c1ccc(F)cc1 | cell-free assay | competition with immobilised ligand | 1 µM | 69
C[C@@H]1CCN(c2nccc(-c3cnn4ncccc34)n2)C1 | binding |  | 1 µM | 80
COc1cnc(Nc2cccc(S(N)(=O)=O)c2)nc1N1CCN(c2ccccc2)C(=O)C1 | binding | competition with immobilised ligand | 1 µM | 45
Cc1cnc(Nc2ccc(C(=O)N3CCC(N4CCCC4)CC3)cc2)nc1-c1cc2ccccc2s1 | binding | competition with immobilised ligand | 1 µM | 0.3
